This is an account of results in ChEMBL document CHEMBL4371093, “Divirensols: Sesquiterpene Dimers from the Australian Termite Nest-Derived Fungus Trichoderma virens CMB-TN16” (J Nat Prod, 2019).

Active and inactive are the calls of the source. No cut-off for these calls is given here.

Assay [1] concerns SW-620. Kind of assay: Growth inhibition of human SW620 cells up to 30 uM after 48 hrs by MTT assay. In kind it is functional, cell-based. The method, boiled down:
(§1)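 Adherent cells grown with 10% FBS, 2 mM L-glutamine and penicillin/streptomycin at 37 °C, 5% CO2. Seeded at 3000 cells/well and attached for 18 h. Compound added at a final 30 μM in 1% DMSO for 48 h. MTT then added (final 0.5 mg/mL) for 4 h, formazan dissolved in DMSO, absorbance read at 580 nm. Negative control 1% DMSO, doxorubicin positive control. Run in duplicate. IC50 versus negative control.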
On the technique in general: Tetrazolium dyes change colour on reduction, which living cells bring about.

Assay [2] concerns NCI-H460. Put plainly: Growth inhibition of human NCI-H460 cells up to 30 uM after 48 hrs by MTT assay. In kind it is functional, cell-based. Summed up: as §1
For assay [3], the system named is Staphylococcus aureus. Put plainly: Antibacterial activity against Staphylococcus aureus ATCC 25923 up to 30 uM after 24 hrs by spectrophotometric method. In kind it is functional, organism-based. The method, boiled down:
(§2)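 Bacteria grown on tryptic soy agar at 37 °C for 24 h. One colony moved to tryptic soy broth and adjusted to 10^4−10^5 CFU/mL. Compound in DMSO, diluted with water to a 600 μM stock in 20% DMSO, then added to broth at a final 30 μM in 1% DMSO. Incubated 37 °C for 24 h, OD600 read. Rifampicin positive control. IC50 taken as 50% growth inhibition.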

Assay [4] has as its system Bacillus spizizenii. Put plainly: Antibacterial activity against Bacillus subtilis ATCC 6633 up to 30 uM after 24 hrs by spectrophotometric method. In kind it is functional, organism-based. The method, boiled down:
as §2

The subject of assay [5] is Escherichia coli. Kind of assay: Antibacterial activity against Escherichia coli ATCC 25922 up to 30 uM after 24 hrs by spectrophotometric method. In kind it is functional, organism-based. Summed up: as §2
Assay [6] is described as follows: Inhibition of DNA polymerase (unknown origin). More on the design: species or system Homo sapiens.
Assay [7] concerns HeLa. Kind of assay: Growth inhibition of human HeLa cells. In kind it is functional. As to conditions: read-out: LD50 (the source's name).
The test system of assay [8] is MCF7. Put plainly: Growth inhibition of human MCF7 cells. In kind it is functional. Conditions: read-out: LD50 (the source's name).

For the compound `CC(=O)OCC1=C[C@H](/C=C(\CO)C(=O)O)[C@@H](C(C)C)CC1`, the “growth inhibition (GI)” value in assay [1] and in assay [2] was “inactive” in each case. Besides, the outcome in assay [3], in assay [4] and in assay [5] was inactive.
Take `CC(C)[C@H]1CC[C@@]2(OC(=O)/C(=C/[C@H]3C=C(CO)CC[C@@H]3C(C)C)CO)COC(=O)[C@H]2[C@@H]1/C=C(\CO)C(=O)O`: the “growth inhibition (GI)” value in assay [1] and in assay [2] was “inactive” throughout. Also, the outcome in assay [3], in assay [4] and in assay [5] was inactive.
Regarding `CC(C)[C@H]1CC[C@@]2(OC(=O)/C(=C/[C@H]3C4=C(CC[C@@H]3C(C)C)COC4=O)CO)COC(=O)[C@H]2[C@@H]1/C=C(\CO)C(=O)O`, the “growth inhibition (GI)” value in assay [1] and in assay [2] was “inactive” in each case. The outcome in assay [3], in assay [4] and in assay [5] was inactive.
With `CC(C)[C@H]1CC[C@@](O)(COC(=O)/C(=C/[C@H]2C=C(CO)CC[C@@H]2C(C)C)CO)[C@H]2C(=O)OCC(C(=O)O)=C[C@H]12`, the “growth inhibition (GI)” value in assay [1] and in assay [2] was “inactive” in each case. The outcome in assay [3], in assay [4] and in assay [5] was inactive.
For the compound `CC(C)[C@H]1CCC(CO)=C[C@@H]1/C=C(\CO)C(=O)O`, the “growth inhibition (GI)” value in assay [1] and in assay [2] was “inactive” each time. For the same compound, the result in assay [3], in assay [4] and in assay [5] was inactive.
For the compound `CC(C)[C@H]1CC[C@@](O)(COC(=O)/C(=C/[C@H]2C3=C(CC[C@@H]2C(C)C)COC3=O)CO)[C@H]2C(=O)OCC(C(=O)O)=C[C@H]12`, the “growth inhibition (GI)” value in assay [1] and in assay [2] was “inactive” in each case. The outcome in assay [3], in assay [4] and in assay [5] was inactive.
As a reminder, the IC50 is the midpoint of a concentration-inhibition curve. A higher IC50 goes with lower potency. `CC(C)C1CCC(O)(COC(=O)C2=CC3C(C(C)C)CCC4(CO4)C3C(=O)OC2)C2C(=O)OCC(C(=O)O)=CC12` (stereo not drawn): half-maximal inhibition in assay [6] (IC50) was put at 30.8 µM. For the same compound, the CC50 in assay [7] is 33 µM; in assay [8], 31.6 µM.
As for `CC(=O)OC/C(=C\[C@H]1C=C(CO)CC[C@@H]1C(C)C)C(=O)O`, the “growth inhibition (GI)” value in assay [1] and in assay [2] was “inactive” each time. For the same compound, the result in assay [3], in assay [4] and in assay [5] was inactive.
As to `CC(C)[C@H]1CC[C@@](O)(COC(=O)C2=C[C@H]3[C@@H](OC2)[C@H](CO)CC[C@@H]3C(C)C)[C@H]2C(=O)OCC(C(=O)O)=C[C@H]12`, the “growth inhibition (GI)” value in assay [1] and in assay [2] was “inactive” in each case. For the same compound, the result in assay [3], in assay [4] and in assay [5] was inactive.
On to `CC(C)[C@H]1CC[C@@](O)(COC(=O)/C(=C/[C@@H]2[C@@H](C(C)C)CC[C@@]3(O)COC(=O)[C@@H]23)CO)[C@H]2C(=O)OCC(C(=O)O)=C[C@H]12`, for which the “growth inhibition (GI)” value in assay [1] and in assay [2] was “inactive” in each case. Besides, the result in assay [3], in assay [4] and in assay [5] was inactive.
As for `CC(C)[C@H]1CC[C@@](O)(COC(=O)/C(=C/[C@H]2C3=C(CC[C@@H]2C(C)C)COC3=O)CO)[C@@H](C(=O)O)[C@@H]1/C=C(\CO)C(=O)O`, the “growth inhibition (GI)” value in assay [1] and in assay [2] was “inactive” in each case. In addition, the result in assay [3], in assay [4] and in assay [5] was inactive.
